The list is not random: actives were taken first. Their share in the collection is about 4.9%.
WT yeast gro inh: growth inhibition of WT yeast, mitochondrial fusion screen | mitochondrial fusion phenotypic screen, WT strain | inhibition, % at 10 µM | 190,000 compounds, 2.1% hits | AID 1362; in the data active means inhibition above about 58%; tested in S. cerevisiae
RAM network inh: inhibitors of the yeast RAM network; AID 868; 190,000 compounds, 1.8% hits; S. cerevisiae dse1pr::URA3 reporter, 5-FOA growth OD615, 2 d; analog-sensitive cbk1-as2 kinase mutant strain; inhibition, % at 50 µM;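 active means inhibition above a set limit, 3 SD over mean compound inhibition, cut at about 8.4% in these data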;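 further: inhibition rescues growth on 5-FOA so higher OD means more RAM inhibition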
NPY-Y2 antag: antagonists of human neuropeptide Y receptor Y2 | inhibition, % at 2.7 µM | 140,000 compounds, 0.99% hits | AID 793 | NPY-Y2 expressing cells, antagonist mode | P49146; in the data active means inhibition above about 17%
NPY2 pot ag: potentiators or agonists of human neuropeptide Y receptor Y2 | P49146 | cells expressing NPY-Y2, potentiator/agonist read-out | activation, % at 3.6 µM | 220,000 compounds, 0.45% hits | AID 1359; in the data active means activation above about 27%;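 further: cells stimulated with NPY near EC25 plus isoproterenol at EC100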
NPY-Y1 antag: blocks the human neuropeptide Y Y1 receptor | P25929 | HEK293-CNG Y1 cells, membrane potential fluorescence; NPY at EC95, then isoproterenol | inhibition, % at 3.6 µM | 200,000 compounds, 1% hits | AID 1040;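 active means inhibition above the campaign mean inhibition of all tested compounds plus 3 SD, cut at about 20% in these data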
Target sequence (P25929 whole entry, looked up): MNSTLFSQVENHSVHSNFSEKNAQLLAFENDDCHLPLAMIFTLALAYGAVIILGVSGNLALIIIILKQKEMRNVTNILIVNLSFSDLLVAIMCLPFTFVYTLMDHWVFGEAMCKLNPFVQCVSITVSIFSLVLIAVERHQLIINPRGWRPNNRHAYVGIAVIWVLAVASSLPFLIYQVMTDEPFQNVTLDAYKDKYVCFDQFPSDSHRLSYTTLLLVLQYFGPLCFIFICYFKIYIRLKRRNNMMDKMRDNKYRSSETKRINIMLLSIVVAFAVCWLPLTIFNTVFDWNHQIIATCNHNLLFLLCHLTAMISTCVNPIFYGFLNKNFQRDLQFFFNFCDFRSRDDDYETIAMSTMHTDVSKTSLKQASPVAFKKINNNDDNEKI
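Material: HEK293 cells co-expressing NPY Y1 receptor and cyclic-nucleotide gated channel. Timing: compound incubation 1 h at room temperature, readout 45 min post-stimulation. Signal: fluorescence, membrane potential probe.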
NPY1 pot ag: human NPY-Y1 potentiation or agonism, primary screen; P25929; NPY-Y1 expressing cells, potentiator/agonist activation; activation, % at 3.6 µM; 220,000 compounds, 0.37% hits; AID 1304; in the data active means activation above about 33%, passing the limit was not always enough;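 further: cells stimulated with NPY at EC10 then isoproterenol at EC100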
Each line names hits and unclear results; the compound was inactive in the other large screens; ! = not confirmed by another sample.

COc1ccccc1-c1nc(C#N)c(N2CCN(Cc3ccccc3)CC2)o1	none
Cc1cc(/C=C2\SC(=S)N(Cc3ccco3)C2=O)c(C)n1-c1cccnc1	none
CNc1nc(SCc2ccc(C)cc2)nc2c1CCCC2	WT yeast gro inh 67
N/C(=N\OC(=O)c1cc(-c2ccccc2)nc2ccccc12)c1ccccn1	WT yeast gro inh 66 (no result: NPY-Y2 antag)
Cc1cccc(C)c1NC(=S)NCCSc1ccc(Cl)cc1	WT yeast gro inh 80 (no result: NPY-Y2 antag)
Cc1cc(C)c2nc(NNC(=O)c3cc(-c4cccs4)nc4ccccc34)sc2c1	WT yeast gro inh 63.7
CCC(C)(C)n1nnnc1C(c1ccncc1)N1CCC(C)CC1 (configuration not stated)	none
Cc1ccn2cc(CSc3ccccc3)nc2c1	WT yeast gro inh 60
COc1ccc(-c2nnc(SCc3cc(C)cc(C)c3)o2)cc1	WT yeast gro inh 64
CN(CC(=O)O/N=C(\N)c1cccc([N+](=O)[O-])c1)S(=O)(=O)c1ccccc1	WT yeast gro inh 58
COC(=O)CSc1nc(SCc2ccc(C)cc2)nc2c1CCCC2	WT yeast gro inh 70
Cc1cccc(OCc2nc(C#N)c(N3CCCC3)o2)c1	none (no result: WT yeast gro inh, RAM network inh, NPY-Y2 antag, NPY-Y1 antag)
O=C(c1ccco1)N(CCC(c1ccccc1)c1ccco1)Cc1ccco1 (configuration not stated)	RAM network inh 8.8
O=C(NCCN1CCCCC1)Nc1ccc(F)c(Cl)c1	none
CCOC(=O)C1(CCCc2ccccc2)CCN(Cc2nccn2CC)CC1	WT yeast gro inh 59 (no result: NPY-Y2 antag)
CSC(=S)N/N=C/c1ccccc1	none (no result: NPY-Y2 antag)
C/C(CCc1ccc2c(c1)OCO2)=N\NC(=S)NC(C)C	WT yeast gro inh 59.1 (no result: NPY-Y2 antag)
O=[N+]([O-])c1ccc(N/N=C/c2c[nH]c3ccccc23)c(S(=O)(=O)Nc2ccc(Cl)cc2)c1	WT yeast gro inh 95
Cc1ccc(-n2nnnc2SCC(=O)NC2CCCc3ccccc32)c(C)c1 (configuration not stated)	RAM network inh 8.5
CN1CCN(C2=Cc3ccccc3Sc3cc(F)c(F)cc32)CC1	none
CCOc1cc(CNn2cn[nH]c2=S)cc(Cl)c1OCc1ccccc1F	WT yeast gro inh 69
Cc1ccc(SCc2cn3cccnc3n2)cc1	none
COC(=O)c1cc(OC)c(OC)cc1NC(=S)Nc1cccc(Cl)c1	none
COc1ccc(NC(=S)N2CCN(c3ccc([N+](=O)[O-])cc3)CC2)cc1OC	none (no result: NPY-Y2 antag)
CCC1(C)CC(CCN(Cc2ccco2)C(C)=O)(c2ccccc2)CCO1 (configuration not stated)	none (no result: NPY-Y2 antag)
COc1ccccc1CNC(=O)c1ccc(-c2ccccc2Cl)o1	RAM network inh 10
Cn1nc(-c2ccccc2)c(N2CCCCC2)cc1=O	none (no result: NPY-Y2 antag)
CCc1ccc(NC(=S)N(Cc2ccccc2)Cc2ccccn2)cc1	WT yeast gro inh 68.2 (no result: NPY-Y2 antag)
O=C(NC12CC3CC(CC(C3)C1)C2)c1ccc(-c2cccc(Cl)c2)o1	WT yeast gro inh 66
O=c1[nH]c(CN2CCN(c3ccccc3)CC2)nc2scc(-c3ccccc3)c12	none
O=C(CN1C(=O)CSC1=O)Nc1ccc2c(c1)OCCO2	none
NC(=O)CSc1nc(-c2ccccc2)c(-c2ccccc2)o1	RAM network inh 11
CNC(=O)COC(=O)COc1ccc2c(C)cc(=O)oc2c1	none (no result: NPY-Y2 antag)
COCCn1c(=NC(=O)c2cc(-c3cccs3)nc3ccccc23)sc2cc(S(N)(=O)=O)ccc21	none
COc1ccc(Cn2c(-c3ccc(C)cc3)c[n+]3ccccc23)cc1	WT yeast gro inh 60
CCC(C)c1ccc(NC(=S)NC(C)C2CCCO2)cc1 (configuration not stated)	WT yeast gro inh 66 (no result: NPY-Y2 antag)
Cc1cccn2c(=O)c(/C=C(\C#N)C(=O)NC3CCS(=O)(=O)C3)c(N3CC(C)OC(C)C3)nc12 (configuration not stated)	none (no result: WT yeast gro inh, RAM network inh, NPY-Y2 antag, NPY-Y1 antag)
Fc1ccc(CSc2nnc(-c3ccncc3)o2)cc1	none (no result: NPY-Y2 antag)
NC(=O)NC(=O)COC(=O)c1ccc(Cl)c(S(=O)(=O)N(Cc2ccccc2)c2ccc(Cl)cc2)c1	RAM network inh 10
O=C(NCc1ccc2c(c1)OCO2)c1ccc(CSCc2cccc(Cl)c2)o1	RAM network inh 8.8
O=C1c2cccc(OCc3ccc(F)cc3)c2CCN1Cc1ccc(F)cc1	none
CNc1nc2c3ccccc3n(C(C)=O)c2s1	none
C=CCn1c(SCC(=O)OCc2ccccc2)nc2c1c(=O)n(C)c(=O)n2C	none
CCc1ccc(OCCNC(=O)c2cccs2)cc1	none (no result: WT yeast gro inh)
COc1ccc(N/C=C/C(=O)c2ccc(Oc3ncccn3)cc2)cc1	WT yeast gro inh 70
OC(COCc1ccco1)CN1CCN(C(c2ccccc2)c2ccccc2)CC1 (configuration not stated)	none
CCC(=O)N(Cc1ccco1)c1nc(-c2ccc(OC)cc2)cs1	RAM network inh 10.0
CCCNC(=O)COC(=O)c1cc(SC)ccc1Cl	none
C/C=C(\C)C(=O)OC1c2c(ccc3ccc(=O)oc23)OC(C)(C)C1OC(C)=O (configuration not stated)	none
CSc1nc2ccccc2n1CC(=O)Nc1cc(C(F)(F)F)ccc1N1CCOCC1	NPY-Y2 antag 23, NPY-Y1 antag 24
O=C1CCCC/C1=C/Nc1ccc2c(c1)OCO2	none
O=c1[nH]c(CSc2nnc(-c3ccccc3)n2-c2ccccc2)nc2ccccc12	none
COC(=O)c1c(NC(=O)CN2CCC3(O)CCCCC3C2c2cc(OC)ccc2OC)sc(C)c1C (configuration not stated)	WT yeast gro inh 74
O=C(Nc1ccccc1Sc1ccccc1)c1ccc(F)cc1	WT yeast gro inh 77.8
Cc1ccc(NC(=S)NNC(=S)NC2CCCCC2)cc1	none (no result: NPY-Y2 antag)
CCOC(=O)N1CCN(C(=O)CN(C)S(=O)(=O)c2ccc3c(c2)c(=O)n(C)c(=O)n3C)CC1	none (no result: NPY-Y2 antag)
Fc1ccc(C2c3cccn3CCN2C(=S)Nc2cccc(F)c2)cc1 (configuration not stated)	WT yeast gro inh 80 (no result: NPY-Y2 antag)
COc1ccc(NC(=S)NCCSc2ccc(Cl)cc2)c(OC)c1	WT yeast gro inh 73
COc1cccc(OC)c1OCCCCN1CCCC1	WT yeast gro inh 66
N#Cc1nc(Cc2ccccc2)oc1N1CCC(C(N)=O)CC1	none
CCOC(=O)c1cc(NC(=O)c2ccc(OC)cc2)c(=O)oc1-c1ccccc1	RAM network inh 11
CCOCCCNC(=O)c1cc2c(-c3ccc(Cl)cc3)nn(C)c2s1	RAM network inh 9.0
N=c1c(C(=O)NC2CCCC2)cc2c(=O)n3ccccc3nc2n1C1CCCC1	none
CN(C)S(=O)(=O)N1CCN(CC(O)COc2ccc3cc(Br)ccc3c2)CC1 (configuration not stated)	WT yeast gro inh 98
CC1CCN(C(=O)C(C)Sc2nc(-c3ccccc3)cc(C(F)(F)F)n2)CC1 (configuration not stated)	RAM network inh 8.8
O=C(NC1CCCC1)C1CCCN(S(=O)(=O)c2cccc3cccnc23)C1 (configuration not stated)	RAM network inh 8.7
